Published values of several laboratories.
Lines come from different studies, so protocols differ.
Target: cAMP-dependent protein kinase catalytic subunit PRKX (PRKX, Homo sapiens, UniProt P51817)
Residues used in one study (P51817 1-358): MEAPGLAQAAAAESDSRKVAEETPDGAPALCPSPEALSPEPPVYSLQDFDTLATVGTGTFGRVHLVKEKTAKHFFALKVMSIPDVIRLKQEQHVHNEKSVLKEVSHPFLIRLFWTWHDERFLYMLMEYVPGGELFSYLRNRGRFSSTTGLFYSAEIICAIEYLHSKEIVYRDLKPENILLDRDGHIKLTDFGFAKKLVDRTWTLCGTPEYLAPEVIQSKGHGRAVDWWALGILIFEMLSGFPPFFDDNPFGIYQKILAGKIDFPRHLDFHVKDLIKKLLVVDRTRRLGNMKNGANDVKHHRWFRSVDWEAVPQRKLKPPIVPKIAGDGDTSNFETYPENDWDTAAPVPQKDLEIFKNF

Structure (SMILES) | assay | setting | endpoint | result
C[C@H](c1cccc(C#N)c1)n1cc(Cl)cc(C(N)=O)c1=N | cell-free assay, competition with immobilised ligand | 1 µM | remaining binding | 100%
Cc1ccc(Nc2nccc(N(C)c3ccc4c(C)n(C)nc4c3)n2)cc1S(N)(=O)=O | enzyme activity, inhibitor | 10 µM | inhibition | 88%
CCS(=O)(=O)c1cc2cc(C[C@@](O)(CC(C)(C)c3ccc(F)cc3C(N)=O)C(F)(F)F)[nH]c2cn1 | cell-free assay, competition with immobilised ligand | 1 µM | remaining binding | 77%
Cc1ccc(C(=O)Nc2ccc(CN3CCN(C)CC3)c(C(F)(F)F)c2)cc1C#Cc1cnc2cccnn12 | enzyme activity | 23.5 nM | remaining activity | 77%
O=C1Nc2ccc(Cl)cc2C1=Cc1cc(Cl)c(O)c(Cl)c1 | cell-free assay | 0.5 µM | remaining signal | 92.1%
CC(C)(O)[C@H]1CC[C@H](Nc2ccc3ncc(-c4cccc(C(F)(F)F)c4)n3n2)CC1 | enzyme activity, inhibitor | 1 µM | remaining activity | 103%
O=C1NC(=O)c2cc(Nc3ccc(F)cc3)c(Nc3ccc(F)cc3)cc21 | cell-free assay | 0.5 µM | remaining signal | 103%
COc1cc(Cl)c(C(=O)N[C@@H](CN[C@H]2CC[C@@H](N)CC2)Cc2ccc(C#N)cc2)cc1-c1ccc(CN[C@H](C)c2ccc(C)cc2)o1 | enzyme activity, inhibitor | 1 µM | remaining activity | 97%
CN(C(=O)c1ccccc1)c1cc(N(C)c2ccc3c(c2)CCc2ccc(C(=O)NCCN4CCOCC4)cc2C3=O)ccc1F | cell-free assay, competition with immobilised ligand | 1 µM | remaining binding | 93%
CC/C(=N\NC(=O)C(C)Nc1ccccc1)c1ccc(O)c(C)c1O (centres unmarked) | enzyme activity, inhibitor | 0.1 µM | inhibition | 45.2%
CS(=O)(=O)N1CCCC(NC(=O)[C@H](CCC2CCCCC2)NC(=O)c2ccc(CNc3ncnc4c3nnn4-c3ccccc3)cc2)C1 (some centres unmarked) | cell-free assay, competition with immobilised ligand | 0.1 µM | remaining binding | 100%
CCCOc1ccc(OC)c(F)c1C(=O)c1ccc(C(=O)N[C@@H]2CNC[C@H]2NC(=O)c2ccc3[nH]ncc3c2)cc1 | enzyme activity, inhibitor | 50 nM | remaining activity | 16%
Cn1cnc(Br)c1C1=CN(c2ncnc3[nH]cnc23)CCS1 | enzyme activity, inhibitor, radiometric | 2 µM | inhibition | 92.8%
COc1cc2ncnc(Nc3ccc(Oc4ccccc4)cc3C)c2cc1OC | enzyme activity, inhibitor | 1 µM | inhibition | 6%
Nc1ncnc2occ(-c3ccc(NC(=O)Nc4cc(C(F)(F)F)ccc4F)cc3)c12 | cell-free assay, inhibitor | 20 µM | remaining signal | 74%
Cc1sc(C(=O)NC2COC2)cc1-n1cc(NC(=O)Nc2c(F)cccc2Cl)cn1 | enzyme activity, inhibitor | 10 µM | remaining activity | 87.5%
CN(C)c1nccc(-c2cnc3ncccn23)n1 | binding | 1 µM | remaining binding | 94%
C[C@@]1(Cc2ccc(C#N)cc2)C(=O)N(c2cc(Cl)cc(Cl)c2)c2ncc(C(=O)NC3(c4nc(C5CCC5)no4)CC3)n21 | cell-free assay, competition with immobilised ligand | 1 µM | remaining binding | 100%
Cc1cc(NC(=O)c2cccc3cc(-c4cccc5[nH]nc(N)c45)ccc23)ccc1F | enzyme activity, inhibitor | 0.1 µM | activity vs control | 101%
CNC(=O)c1cc(Oc2ccc(NC(=O)Nc3ccc(Cl)c(C(F)(F)F)c3)cc2)ccn1 | enzyme activity, inhibitor | 0.3 µM | inhibition | 8%
CO[C@@H](C)c1c(Nc2ccc([C@@H](N(C)C(=O)C3CCS(=O)(=O)CC3)C(F)(F)F)cc2)cnc2cc(Cl)nn12 | cell-free assay, competition with immobilised ligand | 1 µM | remaining binding | 84%
CCN(CC)CCNC(=O)c1c(C)[nH]c(/C=C2\C(=O)Nc3ccc(F)cc32)c1C | enzyme activity, inhibitor | 10 µM | inhibition | 15%
Cc1cc(NC(=O)c2cccc(S(F)(F)(F)(F)F)c2)cc(-n2ccn3nc(-c4cccnc4)cc23)c1 | cell-free assay, competition with immobilised ligand | 1 µM | remaining binding | 100%
O=c1cc(-c2cccc3c2Sc2ccccc2S3)oc(N2CCOCC2)c1 | enzyme activity, inhibitor | 0.5 µM | remaining activity | 113%
O=C(Nc1cccnn1)N1CCC(=Cc2cccc(Oc3ccc(C(F)(F)F)cn3)c2)CC1 | cell-free assay, competition with immobilised ligand | 1 µM | remaining binding | 87%
CC(C)(C)c1nc2c(s1)c1nc(N)ncc1c1ccc(NS(=O)(=O)c3c(F)cccc3F)c(F)c12 | enzyme activity, inhibitor, radiometric | 1 µM | remaining activity | 82%
